Data taken from ChEMBL document CHEMBL1150160, “New scalarane class sesterterpenes from an Indonesian sponge, Phyllospongia sp” (2002).

Test system: KB
Assay: Cytotoxicity against human KB cells at 10 ug/mL
Format: functional
How it was run: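 KB cell growth was measured in the presence of test material at 10 μg/mL. Values are given as percent inhibition of growth.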

Row | SMILES | inhibition at 10 µg/mL [%]
1 | CO[C@](C(=O)O[C@H]1C[C@H]2[C@]3(C)CC[C@H]4C(C)(C)CCC[C@]4(C)[C@H]3C[C@H](OC(C)=O)[C@]2(C)[C@@H](C=O)[C@@H]1C(C)=O)(c1ccccc1)C(F)(F)F | 30
2 | CC(=O)O[C@H]1C[C@@H]2[C@@]3(C)CCCC(C)(C)[C@@H]3CC[C@@]2(C)[C@@H]2C[C@H](O)[C@@H]3[C@H]([C@H](O)O[C@H]3C)[C@@]12C | 30
3 | CO[C@@H]1O[C@@H](C)[C@H]2[C@H]1[C@@]1(C)[C@@H](OC(C)=O)C[C@@H]3[C@@]4(C)CCCC(C)(C)[C@@H]4CC[C@@]3(C)[C@@H]1C[C@@H]2O | 30
4 | CC[C@@]1(C)CCC[C@]2(C)[C@H]3C[C@H](OC(C)=O)[C@]4(C)[C@H]5[C@@H](OC)O[C@@H](C)[C@@H]5[C@@H](O)C[C@H]4[C@]3(C)CC[C@@H]12 | 30
5 | CC(=O)O[C@H]1C[C@H]2[C@@](C)(CC[C@H]3C(C)(C)CCC[C@]23C)[C@@H]2C[C@H](O)[C@@H](C(C)=O)C[C@]21C | 30
6 | CC[C@@]1(C)CCC[C@]2(C)[C@H]3C[C@H](OC(C)=O)[C@]4(C)C[C@H](C(C)=O)[C@@H](O)C[C@H]4[C@]3(C)CC[C@@H]12 | 30
7 | CC(=O)O[C@H]1C[C@H]2[C@]3(C)CC[C@H]4C(C)(C)CCC[C@]4(C)[C@H]3C[C@H](OC(C)=O)[C@]2(C)[C@@H](C=O)[C@@H]1C(C)=O | 30
8 | CO[C@H]1O[C@@H](C)[C@H]2[C@H]1[C@@]1(C)[C@@H](OC(C)=O)C[C@@H]3[C@@]4(C)CCCC(C)(C)[C@@H]4CC[C@@]3(C)[C@@H]1C[C@@H]2O | 30
9 | CC[C@@]1(C)CCC[C@]2(C)[C@H]3C[C@H](OC(C)=O)[C@]4(C)[C@@H](C=O)[C@H](C(C)=O)[C@@H](O)C[C@H]4[C@]3(C)CC[C@@H]12 | 30
10 | CC[C@@]1(C)CCC[C@]2(C)[C@H]3C[C@H](OC(C)=O)[C@]4(C)[C@@H]5[C@H]([C@H](C)O[C@H]5O)[C@@H](O)C[C@H]4[C@]3(C)CC[C@@H]12 | 30
11 | CO[C@@H]1O[C@](C)(OC)[C@H]2[C@H]1[C@@]1(C)[C@@H](OC(C)=O)C[C@@H]3[C@@]4(C)CCCC(C)(C)[C@@H]4CC[C@@]3(C)[C@@H]1C[C@@H]2O | 30
12 | CO[C@@](C(=O)O[C@H]1C[C@H]2[C@]3(C)CC[C@H]4C(C)(C)CCC[C@]4(C)[C@H]3C[C@H](OC(C)=O)[C@]2(C)[C@@H](C=O)[C@@H]1C(C)=O)(c1ccccc1)C(F)(F)F | 30
13 | CC(=O)O[C@@H]1O[C@@H](C)[C@H]2[C@H]1[C@@]1(C)[C@@H](OC(C)=O)C[C@@H]3[C@@]4(C)CCCC(C)(C)[C@@H]4CC[C@@]3(C)[C@@H]1C[C@@H]2OC(C)=O | 30
14 | CC[C@@]1(C)CCC[C@]2(C)[C@H]3C[C@H](OC(C)=O)[C@]4(C)[C@H]5[C@H](OC)O[C@@H](C)[C@@H]5[C@@H](O)C[C@H]4[C@]3(C)CC[C@@H]12 | 30
15 | CC(=O)O[C@H]1C[C@@H]2[C@@]3(C)CCCC(C)(C)[C@@H]3CC[C@@]2(C)[C@@H]2C[C@H](O)[C@@H](C(C)=O)[C@H](C=O)[C@@]12C | 30
16 | CC(=O)O[C@H]1C[C@@H]2[C@@]3(C)CCCC(C)(C)[C@@H]3CC[C@@]2(C)[C@@H]2C[C@H](O)[C@@H](C(C)=O)[C@H](O)[C@@]12C | 30
